What was measured:
[1] = AUC in rat at 10 mg/kg, po after 0 to 6 hrs; assay type: ADME, organism-based; design: time < 6 hr, dose 10 mg/kg, route oral; conditions: plasma
[2] = test system: Mus musculus; test: Plasma A-beta-40 level in Tg CRND8 mouse at 30 mg/kg, sc after 3 hrs; assay type: functional; conditions: route subcutaneous
How it was run: (§1)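 Tg CRND8 transgenic mice, acute single dose of 30 mpk, oral or sub-cutaneous. Plasma Aβ40 measured 3 h after dosing and expressed as % reduction.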

[3] = test system: Mus musculus; test: Plasma A-beta-40 level in Tg CRND8 mouse at 30 mg/kg, po after 3 hrs; assay type: functional; how it was run: as §1

For `CC[C@@H]1CCC[C@H](C2(OC(=O)N3CC4CCC(C3)N4CCO)CC2)N1S(=O)(=O)c1ccc(F)cc1` (mixture of isomers), the AUC at 6 h [1] was 1.78 µg·h/mL.
In the case of `CC[C@@H]1CCC[C@H](C2(OC(=O)N3CC4CCC(C3)N4CCO)CC2)N1S(=O)(=O)c1ccc(F)c(F)c1` (mixture of isomers), the AUC at 6 h [1] is reported as 1.33 µg·h/mL.
Compound `CC[C@@H]1CCC[C@H](C2(OC(=O)N3CC4CCC(C3)N4CCO)CC2)N1S(=O)(=O)c1ccc(Cl)cc1` (mixture of isomers) has an Activity [2] of 85% and an AUC at 6 h [1] of 0.939 µg·h/mL.
`CC[C@@H]1CCC[C@H](C2(OC(=O)N3CCN(CCO)[C@@H](C)C3)CC2)N1S(=O)(=O)c1ccc(Cl)cc1` (racemic) gave an AUC at 6 h [1] of 1.87 µg·h/mL.
Work on `CC[C@@H]1CCC[C@H](C2(OC(=O)N3CCN(C(C)(C)CO)CC3)CC2)N1S(=O)(=O)c1ccc(Cl)cc1` (racemic) yielded an Activity [2] of 91%, an Activity [3] of 96% and an AUC at 6 h [1] of 0.892 µg·h/mL.
`CC[C@@H]1CCC[C@H](C2(OC(=O)N3CCN(C(C)(C)CO)CC3)CC2)N1S(=O)(=O)c1ccc(F)cc1` (racemic) showed an Activity [2] of 59% and an AUC at 6 h [1] of 0.405 µg·h/mL.
In the case of `CC[C@@H]1CCC[C@H](C2(OC(=O)N3CCN(CCO)C[C@@H]3C)CC2)N1S(=O)(=O)c1ccc(Cl)cc1` (racemic), the AUC at 6 h [1] is reported as 3.41 µg·h/mL.
With `CC[C@@H]1CCC[C@H](C2(OC(=O)N3CCC(CCO)(OC)CC3)CC2)N1S(=O)(=O)c1ccc(Cl)cc1` (racemic) the AUC at 6 h [1] was 0.081 µg·h/mL.
Work on `CC[C@@H]1CCC[C@H](C2(OC(=O)N3CCC(N4CCCCC4)CC3)CC2)N1S(=O)(=O)c1cc(F)cc(F)c1` (racemic) yielded an AUC at 6 h [1] of 0.296 µg·h/mL.

— ChEMBL document CHEMBL1137438, “Small conformationally restricted piperidine N-arylsulfonamides as orally active gamma-secretase inhibitors” (Bioorg Med Chem Lett, 2007)
